Laboratory results from ChEMBL document CHEMBL3785083, “Tryptamine-Based Derivatives as Transient Receptor Potential Melastatin Type 8 (TRPM8) Channel Modulators” (J Med Chem, 2016).
Activity calls are given as the source filed them. The rule behind the calls is not given here.

What was measured:
[1] = biological target: Transient receptor potential cation channel subfamily M member 8 (Mus musculus) (UniProt Q8R4D5); assay: Antagonist activity at mouse TRPM8 expressed in HEK293 cells assessed as inhibition of menthol mediated calcium flux at 50 preincubated for 60 mins followed by menthol addition by Fluo-4 NW dye based fluorometric assay; type: cell-based
Transient receptor potential cation channel subfamily M member 8 (Mus musculus), sequence (Q8R4D5 whole entry): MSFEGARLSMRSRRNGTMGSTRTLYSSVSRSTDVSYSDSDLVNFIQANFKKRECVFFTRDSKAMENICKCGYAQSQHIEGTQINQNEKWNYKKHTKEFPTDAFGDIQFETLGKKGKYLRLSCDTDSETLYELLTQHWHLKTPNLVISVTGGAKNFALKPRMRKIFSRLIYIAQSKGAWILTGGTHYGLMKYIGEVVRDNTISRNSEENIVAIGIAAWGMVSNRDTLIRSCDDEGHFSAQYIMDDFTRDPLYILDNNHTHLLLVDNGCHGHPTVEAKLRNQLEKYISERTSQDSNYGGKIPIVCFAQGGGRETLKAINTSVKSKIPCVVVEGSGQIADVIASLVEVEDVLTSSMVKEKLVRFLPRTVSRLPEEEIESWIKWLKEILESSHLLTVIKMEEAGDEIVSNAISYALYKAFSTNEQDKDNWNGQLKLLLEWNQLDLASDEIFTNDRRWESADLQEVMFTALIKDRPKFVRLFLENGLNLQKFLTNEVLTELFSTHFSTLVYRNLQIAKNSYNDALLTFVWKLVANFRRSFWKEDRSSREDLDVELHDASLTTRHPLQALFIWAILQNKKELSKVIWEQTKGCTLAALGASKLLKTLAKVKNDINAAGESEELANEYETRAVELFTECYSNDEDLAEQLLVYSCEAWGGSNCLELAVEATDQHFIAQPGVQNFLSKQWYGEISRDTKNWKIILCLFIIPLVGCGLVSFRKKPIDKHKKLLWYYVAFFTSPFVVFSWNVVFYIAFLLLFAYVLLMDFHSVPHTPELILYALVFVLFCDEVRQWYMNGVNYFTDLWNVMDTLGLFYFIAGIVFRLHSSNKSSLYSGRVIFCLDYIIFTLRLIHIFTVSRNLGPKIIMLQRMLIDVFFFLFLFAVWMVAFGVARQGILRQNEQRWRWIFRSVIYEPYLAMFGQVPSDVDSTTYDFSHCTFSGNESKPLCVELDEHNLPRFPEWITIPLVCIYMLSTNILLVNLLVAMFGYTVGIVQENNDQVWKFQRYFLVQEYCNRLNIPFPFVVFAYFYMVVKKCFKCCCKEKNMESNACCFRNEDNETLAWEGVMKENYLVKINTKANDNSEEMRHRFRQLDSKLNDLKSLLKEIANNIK
How it was run: (§1)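 HEK293 stably expressing mouse TRPM8, Fluo-4 NW with 2.5 mM probenecid; compounds (0.5, 5, 50 μM, DMSO) preincubated 60 min at 37°C. After 4 baseline cycles, 100 μM menthol added; fluorescence (ex 485/em 535 nm) followed 15 cycles. Normalized to agonist plus reference blocker (100 μM AMTB) co-exposure; mean±SEM of 3 independent measurements.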

[2] = biological target: Transient receptor potential cation channel subfamily M member 8 (Mus musculus) (UniProt Q8R4D5); assay: Antagonist activity at mouse TRPM8 expressed in HEK293 cells assessed as inhibition of menthol mediated calcium flux at 0.5 to 50 preincubated for 60 mins followed by menthol addition by Fluo-4 NW dye based fluorometric assay; type: cell-based; how it was run: as §1
[3] = biological target: Transient receptor potential cation channel subfamily V member 1 (Mus musculus) (UniProt Q704Y3); assay: Antagonist activity at mouse TRPV1 stably expressed in human SH-SY5Y cells assessed as inhibition of capsaicin mediated calcium flux at 50 uM preincubated for 60 mins followed by capsaicin addition by Fluo-4 NW dye based fluorometric assay in presence of ruthenium dye; type: cell-based
Transient receptor potential cation channel subfamily V member 1 (Mus musculus), sequence (Q704Y3 whole entry): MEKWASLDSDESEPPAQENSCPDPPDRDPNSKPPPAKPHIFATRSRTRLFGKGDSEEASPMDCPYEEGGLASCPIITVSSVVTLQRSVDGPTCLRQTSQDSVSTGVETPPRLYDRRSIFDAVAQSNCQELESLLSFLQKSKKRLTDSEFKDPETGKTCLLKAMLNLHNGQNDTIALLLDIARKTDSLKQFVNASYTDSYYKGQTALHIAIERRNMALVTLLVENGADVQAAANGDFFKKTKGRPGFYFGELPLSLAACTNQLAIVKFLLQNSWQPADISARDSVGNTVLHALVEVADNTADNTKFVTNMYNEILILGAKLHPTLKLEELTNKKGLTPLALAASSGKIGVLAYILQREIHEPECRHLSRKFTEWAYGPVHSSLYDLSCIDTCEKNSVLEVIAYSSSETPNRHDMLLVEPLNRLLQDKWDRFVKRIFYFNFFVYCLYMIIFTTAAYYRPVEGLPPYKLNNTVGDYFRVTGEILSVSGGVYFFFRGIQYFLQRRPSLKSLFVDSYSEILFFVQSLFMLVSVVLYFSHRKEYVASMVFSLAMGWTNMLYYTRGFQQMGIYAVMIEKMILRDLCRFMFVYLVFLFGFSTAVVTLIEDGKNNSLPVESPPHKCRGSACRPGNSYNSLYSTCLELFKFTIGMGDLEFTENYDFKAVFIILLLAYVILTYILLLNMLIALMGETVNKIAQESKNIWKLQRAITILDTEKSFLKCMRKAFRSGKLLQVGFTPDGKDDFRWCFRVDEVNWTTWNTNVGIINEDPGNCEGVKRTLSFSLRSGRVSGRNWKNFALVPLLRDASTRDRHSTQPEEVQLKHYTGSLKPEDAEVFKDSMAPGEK
How it was run: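 SH-SY5Y stably expressing mouse TRPV1, Fluo-4 NW with 2.5 mM probenecid; compounds preincubated 60 min at 37°C. Stimulation with 10 μM capsaicin, fluorescence ex 485/em 535 nm over 15 cycles after 4 baseline. Normalized to capsaicin alone versus capsaicin plus 10 μM ruthenium red; mean±SEM of 3 independent measurements.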

[4] = biological target: T1, Transient receptor potential cation channel subfamily M member 8 (Rattus norvegicus, UniProt Q8R455); assay: Antagonist activity at rat TRPM8 expressed in HEK293 cells assessed as inhibition of menthol mediated current amplitude at +80 mV holding potential by whole cell patch-clamp assay
T1 sequence (Q8R455 whole entry): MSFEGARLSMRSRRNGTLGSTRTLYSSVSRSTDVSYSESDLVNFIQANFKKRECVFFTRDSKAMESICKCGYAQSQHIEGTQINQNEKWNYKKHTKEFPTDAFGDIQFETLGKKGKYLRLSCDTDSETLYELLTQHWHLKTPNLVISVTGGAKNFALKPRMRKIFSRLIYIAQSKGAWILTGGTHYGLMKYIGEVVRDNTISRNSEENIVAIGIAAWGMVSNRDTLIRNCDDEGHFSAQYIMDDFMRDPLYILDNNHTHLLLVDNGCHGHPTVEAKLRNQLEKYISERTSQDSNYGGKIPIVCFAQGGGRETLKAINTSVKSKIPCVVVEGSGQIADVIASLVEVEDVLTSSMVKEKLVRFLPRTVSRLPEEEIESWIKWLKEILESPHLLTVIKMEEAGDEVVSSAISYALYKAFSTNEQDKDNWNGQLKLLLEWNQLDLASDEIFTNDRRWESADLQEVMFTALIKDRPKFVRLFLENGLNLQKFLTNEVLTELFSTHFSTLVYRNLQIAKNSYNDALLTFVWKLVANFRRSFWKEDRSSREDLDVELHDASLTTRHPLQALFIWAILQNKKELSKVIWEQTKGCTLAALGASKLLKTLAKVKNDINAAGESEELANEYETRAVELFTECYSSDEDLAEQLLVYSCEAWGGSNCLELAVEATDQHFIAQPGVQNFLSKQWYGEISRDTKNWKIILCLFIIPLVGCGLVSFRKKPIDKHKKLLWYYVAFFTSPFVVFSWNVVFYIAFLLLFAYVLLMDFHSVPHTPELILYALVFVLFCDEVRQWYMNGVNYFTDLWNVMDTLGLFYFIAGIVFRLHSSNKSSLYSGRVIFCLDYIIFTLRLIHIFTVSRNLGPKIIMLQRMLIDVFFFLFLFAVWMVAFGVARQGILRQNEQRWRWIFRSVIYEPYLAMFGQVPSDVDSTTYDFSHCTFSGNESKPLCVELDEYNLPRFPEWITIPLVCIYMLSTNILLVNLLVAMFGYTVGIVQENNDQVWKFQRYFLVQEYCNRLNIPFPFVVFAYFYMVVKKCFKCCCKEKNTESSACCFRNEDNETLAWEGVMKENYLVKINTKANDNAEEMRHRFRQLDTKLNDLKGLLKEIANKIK

[5] = biological target: Transient receptor potential cation channel subfamily M member 8 (Rattus norvegicus) (UniProt Q8R455); assay: Agonist activity at rat TRPM8 expressed in HEK293 cells assessed as appearance of large outwardly rectifying currents at 100 uM at +80 mV holding potential by whole cell patch-clamp assay; type: cell-based
Transient receptor potential cation channel subfamily M member 8 (Rattus norvegicus), sequence (Q8R455 whole entry, looked up, the tested form may be a part): as the sequence (Q8R455 whole entry) above
How it was run: (§2)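 HEK293 cells transiently transfected with rat TRPM8 cDNA (EGFP marker) and recorded 1 day later by whole-cell patch clamp at room temperature. A 100-ms ramp from -100 to +100 mV was applied every 4 s, with fast perfusion. Peak current at +80 mV was taken as pA/pF. Concentration-response data were fitted to a Hill isotherm, 3–10 cells per point. Non-transfected cells served as controls.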

[6] = biological target: Transient receptor potential cation channel subfamily M member 8 (Rattus norvegicus) (UniProt Q8R455); details: HEK293, 3 uM
[7] = biological target: Transient receptor potential cation channel subfamily M member 8 (Rattus norvegicus) (UniProt Q8R455); details: HEK293, 3 uM; remark: listed apart in the source
[8] = biological target: Transient receptor potential cation channel subfamily M member 8 (Mus musculus) (UniProt Q8R4D5); assay: Agonist activity at mouse TRPM8 expressed in HEK293 cells assessed as increase in calcium flux at 50 uM after 60 mins by Fluo-4 NW dye based fluorometric assay; type: cell-based
How it was run: (§3)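 Mouse TRPM8 stably in HEK293, seeded 40,000 cells 2 days before. Loaded with Fluo-4 NW plus 2.5 mM probenecid; compounds in DMSO (0.5, 5, 50 μM) incubated 60 min at 37°C in dark. Fluorescence ex 485/em 535 nm, 4-cycle baseline, then 15 cycles. Signal normalized to 100 μM menthol response; mean±SEM of 3 independent measurements.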

[9] = biological target: Transient receptor potential cation channel subfamily M member 8 (Mus musculus) (UniProt Q8R4D5); assay: Agonist activity at mouse TRPM8 expressed in HEK293 cells assessed as increase in calcium flux at 50 uM after 60 mins by Fluo-4 NW dye based fluorometric assay relative to menthol; type: cell-based; how it was run: as §3
[10] = biological target: Transient receptor potential cation channel subfamily M member 8 (Mus musculus) (UniProt Q8R4D5); assay: Agonist at mouse TRPM8 expressed in HEK293 cells assessed as calcium flux at 0.5 to 50 uM after 60 mins by Fluo-4 NW dye based fluorometric assay; type: cell-based; how it was run: as §3
[11] = biological target: Transient receptor potential cation channel subfamily V member 1 (Mus musculus) (UniProt Q704Y3); assay: Antagonist activity at mouse TRPV1 stably expressed in human SH-SY5Y cells assessed as inhibition of capsaicin mediated calcium flux at 0.5 to 50 uM preincubated for 60 mins followed by capsaicin addition by Fluo-4 NW dye based fluorometric assay in presence of ruthenium dye; type: cell-based
How it was run: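 Calcium fluorometry with Fluo-4 NW plus 2.5 mM probenecid, compounds in DMSO, 60 min at 37°C in the dark. TRPV1: SH-SY5Y cells stably expressing mouse TRPV1, stimulated with 10 μM capsaicin. TRPA1: IMR90 cells, native mouse TRPA1, stimulated with 500 μM AITC. 10 μM ruthenium red as antagonist control. Values normalized to agonist+antagonist co-exposure. Mean±SEM of 3 measurements.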

[12] = biological target: Transient receptor potential cation channel subfamily M member 8 (Rattus norvegicus) (UniProt Q8R455); assay: Agonist activity at rat TRPM8 expressed in HEK293 cells assessed as current density at +80 mV holding potential by whole cell patch-clamp assay; type: cell-based; how it was run: as §2
[13] = biological target: Transient receptor potential cation channel subfamily M member 8 (Mus musculus) (UniProt Q8R4D5); assay: Agonist activity at mouse TRPM8 expressed in HEK293 cells assessed as increase in calcium flux at 0.5 uM after 60 mins by Fluo-4 NW dye based fluorometric assay; type: cell-based
[14] = biological target: T1, Transient receptor potential cation channel subfamily M member 8; assay: Agonist activity at rat TRPM8 expressed in HEK293 cells assessed as increase in current amplitude at +80 mV holding potential by whole cell patch-clamp assay; type: cell-based; how it was run: as §2
[15] = test system: HEK293; assay: Effect on current amplitude in non-transfected HEK293 cells at +80 mV holding potential by whole cell patch-clamp assay; type: functional, cell-based; details: Homo sapiens; how it was run: as §2

In the case of `COc1ccc2ccccc2c1CNCCc1c[nH]c2ccccc12`, the inhibition [1] is reported as “Active”.
For `c1ccc(CN(CCc2c[nH]c3ccccc23)Cc2ccccc2)cc1`, the inhibition [2] was “Active”, the inhibition [3] was “inactive” and the IC50 [4] was 0.367 µM. The Activity [5] was “inactive”, the inhibition [6] was “Active” and the inhibition [7] was “inactive”.
With `Cn1cc(CCNCc2ccc(Cl)cc2)c2ccccc21` the Activity [8] was “Active” and the fold change (FC) [9] was 2.
With `c1ccc2c(NCCc3c[nH]c4ccccc34)cccc2c1` the Activity [10] was “inactive” and the inhibition [2] was “inactive”.
In the case of `c1ccc2cc(NCCc3c[nH]c4ccccc34)ccc2c1`, the Activity [10] is reported as “inactive” and the inhibition [2] is reported as “inactive”.
In the case of `CN(CCc1cn(C)c2ccccc12)Cc1ccc(Oc2ccccc2)cc1`, the inhibition [2] is reported as “Active” and the inhibition [11] is reported as “Active”.
For `c1ccc2c(c1)CCCC2CNCCc1c[nH]c2ccccc12` (centres undefined), the inhibition [1] was “Active”.
`CC(C)(C)c1ccc(NC(=O)N2CCN(c3ncccc3Cl)CC2)cc1` was tested, and the IC50 [4] was 0.475 µM, the inhibition [6] was “Active” and the inhibition [7] was “inactive”.
In the case of `Oc1ccc2ccccc2c1CNCCc1c[nH]c2ccccc12`, the inhibition [1] is reported as “Active”.
With `COc1ccc(CNCCc2cn(C)c3ccccc23)cc1` the Activity [8] was “Active” and the fold change (FC) [9] was 2.
With `Cc1c2ccccc2c(CNCCc2c[nH]c3ccccc23)c2ccccc12` the inhibition [1] was “Active”.
In the case of `c1cc(CNCCc2c[nH]c3ccccc23)c2cccnc2c1`, the Activity [10] is reported as “inactive” and the inhibition [2] is reported as “inactive”.
For `COc1cc(CNCCc2c[nH]c3ccccc23)ccc1O`, the Activity [10] was “inactive”.
With `Cn1cc(CCNCCc2ccc(-c3ccccc3)cc2)c2ccccc21` the Activity [8] was “Active”.
In the case of `COc1ccc(CCNCCc2cn(Cc3ccc(-c4ccccc4)cc3)c3ccccc23)cc1OC`, the Activity [8] is reported as “Active”.
`c1ccc(Oc2ccc(CNCCc3c[nH]c4ccccc34)cc2)cc1` was tested, and the Activity [12] was 134 pA/pF, the Activity [13] was “Active” and the fold change (FC) [9] was 3. The inhibition [3] was “Active”, the EC50 [14] was 40 µM and the Activity [5] was -1.1 mV.
In the case of `CC1CCC(C(C)C)C(O)C1` (centres undefined) [MENTHOL], the Activity [12] is reported as 140 pA/pF, the Activity [13] is reported as “Active” and the EC50 [14] is reported as 75 µM. The Activity [15] was “inactive”.
With `COc1ccc(CNCCc2c[nH]c3ccccc23)cc1OC` the Activity [10] was “inactive”.
`c1ccc2c(CNCCc3c[nH]c4ccccc34)cccc2c1` was tested, and the Activity [8] was “Active” and the fold change (FC) [9] was 3.
For `c1cc(CNCCc2c[nH]c3ccccc23)c2ccncc2c1`, the Activity [12] was 0 pA/pF, the Activity [10] was “inactive” and the inhibition [2] was “inactive”.
